Sampled rows, rich in hits. Any-hit rate of the full collection: about 1.6%.
MsrA inh = bovine MsrA enzyme inhibitors, primary screen, biochemical, absorbance, HTS; hit rate 0.75% among 360,000; Methionine sulfoxide reductase A (Bos taurus); inhibition, % at 15.5 µM; purified bovine MsrA, absorbance read-out; in the data active = inhibition above about 4.5%
MT1-MMP act inh = blockers of MT1-MMP proenzyme processing, primary screen, HT1080 RFP-PRO-GFP cells, GFP/RFP fluorescence; GFP/RFP ratio fluorescence, overnight; percent of plate control window, DMSO zero; GFP/RFP ratio change, % at 20 µM; hit rate 0.061% among 360,000; Matrix metalloproteinase-14 (Homo sapiens), P50281;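 active = GFP/RFP ratio change of at least 30% with cell ATP level not reduced by more than half and red fluorescence within 50% of control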
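Assay system: HT1080 RFP-PRO-GFP cells. Benchmarks: DMSO vehicle wells and RFP-L50D-GFP reporter cell wells. Times: overnight cell settling, then overnight compound exposure, 37 °C, 5% CO2. Compound: 20 µM single dose, 1% DMSO. Read-out basis: GFP/RFP fluorescence ratio.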
p-CIP stab down = p/CIP-EGFP fusion destabilizers, primary screen, fluorescence, F442A cells; AID 1984, 2009; decrease of EGFP signal, % at 10 µM; 16 h; hit rate 0.01% among 290,000;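 active = EGFP signal decrease of at least 30% at 10 µM or well 3 SD below plate mean, unless failing retest; inactive = the rest, including hits failing retest or dose response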
Target sequence (Q05BA5 1-1403): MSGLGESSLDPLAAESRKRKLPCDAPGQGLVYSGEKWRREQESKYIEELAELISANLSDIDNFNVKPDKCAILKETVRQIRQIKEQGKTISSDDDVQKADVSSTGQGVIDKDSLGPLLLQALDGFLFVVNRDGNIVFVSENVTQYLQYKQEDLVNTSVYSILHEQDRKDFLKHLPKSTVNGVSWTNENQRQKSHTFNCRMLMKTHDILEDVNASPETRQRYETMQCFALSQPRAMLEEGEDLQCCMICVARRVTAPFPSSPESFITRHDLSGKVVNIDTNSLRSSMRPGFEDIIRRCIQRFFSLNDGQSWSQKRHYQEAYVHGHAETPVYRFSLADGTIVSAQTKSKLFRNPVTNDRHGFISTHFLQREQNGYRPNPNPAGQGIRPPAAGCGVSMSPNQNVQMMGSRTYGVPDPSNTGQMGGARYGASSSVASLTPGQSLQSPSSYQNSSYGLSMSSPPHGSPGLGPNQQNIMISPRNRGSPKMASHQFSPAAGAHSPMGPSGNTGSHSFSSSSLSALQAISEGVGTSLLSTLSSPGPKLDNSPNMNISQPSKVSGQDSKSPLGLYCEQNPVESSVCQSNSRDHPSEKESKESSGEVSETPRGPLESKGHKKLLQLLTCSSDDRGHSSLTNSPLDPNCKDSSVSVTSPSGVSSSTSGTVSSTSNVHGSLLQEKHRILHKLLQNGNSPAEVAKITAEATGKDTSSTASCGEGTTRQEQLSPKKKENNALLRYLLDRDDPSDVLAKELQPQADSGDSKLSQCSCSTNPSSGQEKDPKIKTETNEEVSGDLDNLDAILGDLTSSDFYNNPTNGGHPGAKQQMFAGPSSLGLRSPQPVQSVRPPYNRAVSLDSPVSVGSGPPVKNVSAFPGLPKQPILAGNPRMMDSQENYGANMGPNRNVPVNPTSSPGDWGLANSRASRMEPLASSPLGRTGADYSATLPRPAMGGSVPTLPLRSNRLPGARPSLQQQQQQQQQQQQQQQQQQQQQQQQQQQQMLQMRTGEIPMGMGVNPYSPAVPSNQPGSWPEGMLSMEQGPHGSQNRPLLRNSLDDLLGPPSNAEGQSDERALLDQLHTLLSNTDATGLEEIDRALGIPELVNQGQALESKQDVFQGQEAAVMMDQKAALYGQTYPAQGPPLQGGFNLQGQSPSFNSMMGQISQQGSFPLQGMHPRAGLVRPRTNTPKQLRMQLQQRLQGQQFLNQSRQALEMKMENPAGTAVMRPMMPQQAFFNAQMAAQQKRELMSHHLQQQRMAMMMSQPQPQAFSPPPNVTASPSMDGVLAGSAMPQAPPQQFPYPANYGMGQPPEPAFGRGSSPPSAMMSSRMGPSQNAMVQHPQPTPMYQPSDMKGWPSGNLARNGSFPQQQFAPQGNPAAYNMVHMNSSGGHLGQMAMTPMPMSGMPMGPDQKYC
bovine MsrA act = bovine MsrA enzyme activators, primary screen, biochemical, absorbance, HTS. Methionine sulfoxide reductase A (Bos taurus). purified bovine MsrA, absorbance read-out. activation, % at 10.6 µM. hit rate 0.3% among 360,000; in the data active = activation above about 7.5%
SKN-1 inh = suppressors of acrylamide-induced Pgst-4::GFP reporter in worms, primary screen, SKN-1 inhibitor project, whole organism, uHTS, GFP/RFP fluorescence ratio, strain VP596. inhibition, % at 21.8 µM. hit rate 0.49% among 360,000. C. elegans VP596 Pgst-4::GFP/RFP ratio, 24 h;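 active = interference check ratio from 0.5 to 1.5 plus GFP to RFP signal ratio inhibition reaching or exceeding a fixed threshold, cut at about 30% in these data, passing the limit was not always enough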
Hits are given with their value; - = inactive; . = no result shown.

SMILES	MsrA inh	MT1-MMP act inh	p-CIP stab down	bovine MsrA act	SKN-1 inh
O=C(Nc1nc2c(F)cc(F)cc2s1)c1ccccn1	-	-	-	-	37
C(=C1c2ccccc2-c2ccccc21)c1ccccn1	-	-	.	-	52
C#CCN1CC(COc2ccccc2)OCCS1(=O)=O (stereo not drawn)	-	.	.	.	.
COC(=O)[C@]12C[C@H](CC(=O)NCCc3ccccc3OC)C(=O)N(CCC3=CCCCC3)C1=C[C@H](COCc1ccccc1)O[C@@H]2C	-	.	.	.	.
CC(=O)N1CCN(c2ccc([N+](=O)[O-])cc2C#N)CC1	4.6	-	-	-	-
CNc1ccccc1C(C)(C)c1cc(-c2cccc([N+](=O)[O-])c2)no1	-	-	-	-	-
Cc1ccc(-c2csc(NC(=O)c3ccno3)n2)cc1	-	-	-	-	37
COc1ccc(-c2nc(=S)[nH][nH]2)cc1	-	-	-	-	-
COc1ccc(NC2CC(=O)N(CCc3ccccc3)C2=O)cc1 (stereo not drawn)	-	-	-	-	37.8
O=C1c2ccccc2C(=O)c2c1cccc2-n1nnc2ccccc21	-	-	-	-	-
COc1cc(/C=N/Nc2nc3ccccc3[nH]c2=O)ccc1O	-	-	-	-	-
COc1ccc(-c2nnc(-c3cc4c(ccc5ccccc54)oc3=O)o2)cc1	-	-	-	-	-
Cc1c(C#N)c(O)n(CCO)c(=O)c1N=Nc1ccc2c(c1)COC2=O	-	-	-	-	48
c1ccc(CSc2nnc(-c3cccs3)o2)cc1	-	-	-	-	61.2
O=C(C(=O)N1CCC(CNS(=O)(=O)c2ccc(F)c(F)c2)CC1)c1cc2ccccc2o1	-	.	.	.	.
Cc1ccc(N=C2NC(=O)/C(=C/c3cccn3C)S2)cc1C	-	-	-	-	-
COc1cc(/C=C/C(=O)Nc2cccc(S(=O)(=O)N3CCOCC3)c2)ccc1OCC#N	-	-	.	-	-
O=[N+]([O-])c1ccc(NCCNS(=O)(=O)c2ccccc2)c(C(F)(F)F)c1	5.1	-	-	-	-
CCOC(=O)c1ccc(Nc2c(CC)c(C)nc3ncnn23)cc1	-	-	-	-	-
COc1ccc(C(=O)N/C(=C\c2cn(S(=O)(=O)N(C)C)c3ccccc23)C(=O)NCCN2CCOCC2)cc1OC	-	-	-	-	-
Cc1ccc2nc(-c3ccc(NC(=O)COCC(=O)O)cc3)sc2c1	4.5	-	-	-	-
O=C(/C=C(\Nc1cccc(F)c1)c1ccccc1)c1ccccc1	-	.	.	.	.
Cc1cc(C(=O)N/N=C/c2c3ccccc3cc3ccccc23)n[nH]1	-	-	-	-	-
COc1ccc(/C(C)=N/NC(=O)CNC(=O)/C=C\c2ccccc2OC)c(OC)c1	-	-	-	-	36.7
Clc1ccc(-c2cn3c(n2)-c2ccccc2C3)cc1Cl	-	-	-	-	40.1
SMILES	MsrA inh	MT1-MMP act inh	p-CIP stab down	bovine MsrA act	SKN-1 inh
CCOC(=O)C1=CCN(S(=O)(=O)c2ccc(Br)cc2)C1c1cccc(F)c1 (stereo not drawn)	-	.	.	.	.
COC(=O)[C@]12C[C@H](CC(=O)N3CCN(C(=O)c4ccco4)CC3)C(=O)N(CCC3=CCCCC3)C1=C[C@H](C(C)(C)C)O[C@@H]2C	-	.	.	.	.
CCc1nc2c(OCc3ccc(C(F)(F)F)cc3)cccn2c1N(C)C(=O)c1ccncc1	-	-	.	-	54
CCOC(=O)C(N)CSC1CC(=O)N(c2ccc(C(=O)OC)cc2)C1=O (stereo not drawn)	-	-	-	11	-
CCn1nnc2sc3c(c2c1=O)CCC(C)C3 (stereo not drawn)	-	-	-	-	36
N#Cc1ccccc1CSc1nnc(-c2ccncc2)o1	.	-	-	-	-
CSc1cccc(NC(=S)NN/C(=N/S(=O)(=O)c2ccccc2)N2CCCC2)c1	-	.	.	.	.
COc1cccc(CN(C)C(=O)[C@@H](Cc2ccccc2)NC(=O)[C@H]2O[C@@H](n3ccc(=O)[nH]c3=O)[C@H](O)[C@@H]2O)c1	-	.	.	.	.
Cc1nnc(-c2cccc(Br)c2)c2cn(-c3cccc(Br)c3)nc12	-	-	-	-	35.5
CN(C)c1ccc(C(=O)C(=O)c2ccccc2)cc1	4.6	-	-	-	-
O=[N+]([O-])c1ccc(NN=C(Oc2ccccc2)c2ccc([N+](=O)[O-])cc2)cc1	-	-	.	-	-
CCOC(=O)Nc1nc(-c2ccc(F)cc2F)cs1	-	-	-	-	56
CC(=O)N1C[C@@H](CO)[C@@H](N(C)C(=O)Nc2cccc3ccccc23)C[C@H]1c1ccccc1	-	.	.	.	.
COC(=O)C1=C(C)N(C)C(=NCc2ccc3c(c2)OCO3)NC1c1ccc(C(F)(F)F)cc1 (stereo not drawn)	-	.	.	.	.
O=S(=O)(Nc1nc2c(s1)CCCC2)c1ccc2ccccc2c1	-	-	-	-	-
Cc1cc(N2CCNC[C@@H]2C)ccc1N1CCS(=O)(=O)CC1	-	.	.	.	.
Cc1c(Cl)cccc1N=c1c([N+](=O)[O-])nn(-c2ccccc2)n1O	-	-	-	-	51.7
O=c1oc2ccc3ccccc3c2cc1-c1nnc(-c2ccccc2)o1	-	-	-	-	52
COC(=O)c1cccc(CC2(C)C(=O)Nc3ccc(OC(F)(F)F)cc32)c1 (stereo not drawn)	-	-	.	-	37.3
CC1(Cc2cccc(F)c2)C(=O)Nc2ccc(-c3cccnc3)cc21 (stereo not drawn)	-	-	.	-	-
COC(=O)c1nc(-c2ccccc2)oc1N(C)C	-	-	-	-	32.0
COC(=O)/C=C1\S/C(=N\N=C\CC(=O)OC)NC1=O	-	-	-	-	37
Cc1cccc(N=Nc2cn[nH]c2-c2ccco2)c1	-	-	-	-	-
O=C(C=Cc1ccccc1)c1cc(Br)ccc1O	-	-	.	-	43.3
Clc1ccccc1/C=C/c1nc(-c2cccnc2)no1	-	-	-	-	39
SMILES	MsrA inh	MT1-MMP act inh	p-CIP stab down	bovine MsrA act	SKN-1 inh
COc1cccc(CNC(=O)[C@H]2CCCN2C(=O)[C@H]2CCCN2C(=O)c2ccccc2)c1	-	.	.	.	.
Cc1ccc(-c2csc(N/N=C/c3ccco3)n2)cc1	-	-	-	-	60
COc1cccc(-c2cc(C(=O)Nc3nc4ccccc4s3)c3ccccc3n2)c1	-	-	-	-	46
O=C(N/N=C/c1ccc2c(c1)OCO2)c1ccc(NC(=O)c2ccccc2Cl)cc1	5.2	-	-	-	-
O=c1[nH]nc(Cc2ccc([N+](=O)[O-])cc2)c2ccccc12	-	-	-	-	31.9
Cc1ccc(-c2ccc(/C=C(\C#N)C(=O)Nc3cc(C)nn3-c3ccccc3)o2)cc1	.	.	-	.	.
Cc1ccc(C(=O)Nc2ccc([N+](=O)[O-])cn2)o1	4.6	-	-	-	-
C=CCN1[C@@H](C)[C@H](c2ccccc2)Oc2cccc(N3CCCC3)c2S1(=O)=O	-	.	.	.	.
O=C(O)c1ccc(NC2=C(Cl)C(=O)c3ccccc3C2=O)cc1	-	-	-	-	-
Clc1cccc(-c2nc3ccc(Br)cn3c2Cc2ccccc2)c1	-	-	.	-	35.6
COc1ccc(/C=C/c2nc3ccccc3n2C)cc1	5.5	-	-	-	-
O=C(CN1CCN(S(=O)(=O)c2ccc(Br)cc2)CC1)Nc1ccc2c(c1)OCO2	-	-	-	-	35
